Columns and labels:
[1] = Lipophilicity, log k of the compound by HPLC analysis; format: physicochemical
Outline: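 Mobile phase MeOH/water 70:30, 1.0 mL/min, column at 45 °C, samples at 10 °C, photodiode array detection. log k calculated from k.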

Cholinesterase = Cholinesterase (Equus caballus, UniProt P81908); experiment: Inhibition of equine BChE using after 10 mins by Ellman's method
Outline: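 BChE from equine serum, diluted in phosphate buffer (0.1 M, pH 8). Catalytic activity in the final mixture was 0.14 U/mL. Enzyme was preincubated with compound (dioxane stock diluted in water) for 5 min at 25 °C. Then 0.5 mM DTNB and 0.25 mM acetylthiocholine were added, incubated 10 min at 25 °C, and absorbance read at 412 nm. IC50 taken from %inhibition versus concentration, 3 replicates.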

Acetylcholinesterase = Acetylcholinesterase (Electrophorus electricus, UniProt O42275); experiment: Inhibition of Electrophorus electricus AChE using acetylthiocholine as substrate after 10 mins by Ellman's method
Chain of Acetylcholinesterase (O42275 whole entry): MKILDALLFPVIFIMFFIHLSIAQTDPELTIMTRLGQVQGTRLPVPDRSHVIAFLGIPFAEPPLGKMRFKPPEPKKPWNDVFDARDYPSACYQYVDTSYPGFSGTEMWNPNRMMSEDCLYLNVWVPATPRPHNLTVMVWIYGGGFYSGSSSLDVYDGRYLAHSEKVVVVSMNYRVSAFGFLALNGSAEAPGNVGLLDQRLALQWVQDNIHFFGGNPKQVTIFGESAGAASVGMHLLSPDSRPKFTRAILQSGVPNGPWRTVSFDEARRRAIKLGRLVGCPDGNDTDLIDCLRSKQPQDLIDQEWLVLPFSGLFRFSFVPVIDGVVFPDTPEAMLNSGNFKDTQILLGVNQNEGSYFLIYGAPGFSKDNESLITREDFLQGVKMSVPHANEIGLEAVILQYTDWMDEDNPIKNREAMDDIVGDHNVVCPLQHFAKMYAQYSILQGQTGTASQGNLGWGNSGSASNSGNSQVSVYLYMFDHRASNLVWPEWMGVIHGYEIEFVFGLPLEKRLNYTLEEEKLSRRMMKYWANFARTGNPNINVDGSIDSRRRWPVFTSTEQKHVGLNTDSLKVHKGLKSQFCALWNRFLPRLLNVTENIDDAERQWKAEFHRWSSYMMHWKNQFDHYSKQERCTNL

[2] = Lipophilicity, log P of the compound calculated using ChemOffice software
MCF7 [3] = experiment: Growth inhibition of human MCF7 cells at 0.01 to 100 umol/l measured immediately by xCelligence RTCA SP assay; format: cell-based
Outline: (§1)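 MCF7 (p37) grown in DMEM with 10% FCS, penicillin-streptomycin and 0.01 mg/mL insulin. Seeded at 75.000 cells/well on impedance E-plates and monitored hourly as cell index. Treated in log phase with compounds in DMSO, 0.01–2500 µmol/L, in triplicate. CI normalized to the last point before addition. Vehicle control 0.1% DMSO; 10% DMSO as 0% viability. IC50 taken at 24 h.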

MCF7 [4] = experiment: Growth inhibition of human MCF7 cells at 2500 umol/l measured immediately by xCelligence RTCA SP assay; format: cell-based; conditions: mcf7, 2500 µM; outline: as §1
MCF7 [5] = experiment: Growth inhibition of human MCF7 cells at 1000 umol/l measured immediately by xCelligence RTCA SP assay; format: cell-based; conditions: mcf7, 1000 µM; outline: as §1
HepG2 [6] = experiment: Growth inhibition of human HepG2 cells at >10 umol/l after 24 hrs by MTS assay; format: cell-based; conditions: hepg2, 24 h
Outline: (§2)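 HepG2 (p13) grown in MEM with 10% FBS, L-glutamine and non-essential amino acids at 37 °C, 5% CO2. Seeded at 10,000 cells/well and treated next day with compounds in DMSO, 12 concentrations (0.001–5000 or 0.001–2500 µmol/L), in triplicate. Controls were untreated cells, 10% DMSO (0% viability), no cells and vehicle. After 24 h, MTS reagent was added for 3.5 h at 37 °C and A490 was read. IC50 from curve fit.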

MCF7 [7] = experiment: Cytotoxicity against human MCF7 cells after 24 hrs by xCelligence RTCA SP assay; format: cell-based; conditions: MCF7, 24 h; outline: as §1
HepG2 [8] = experiment: Cytotoxicity against human HepG2 cells after 24 hrs by MTS assay; format: cell-based; conditions: HepG2, 24 h; outline: as §2
MCF7 [9] = experiment: Growth inhibition of human MCF7 cells at 2500 umol/l measured after 24 hrs by xCelligence RTCA SP assay; format: cell-based; conditions: mcf7, 24 h, 2500 µM; outline: as §1
MCF7 [10] = experiment: Growth inhibition of human MCF7 cells at 1000 umol/l measured after 24 hrs by xCelligence RTCA SP assay; format: cell-based; conditions: mcf7, 24 h, 1000 µM; outline: as §1
HepG2 [11] = experiment: Growth inhibition of human HepG2 cells at <1000 umol/l after 24 hrs by MTS assay; format: cell-based; conditions: hepg2, 24 h; outline: as §2
HepG2 [12] = experiment: Growth inhibition of human HepG2 cells at >1000 umol/l after 24 hrs by MTS assay; format: cell-based; conditions: hepg2, 24 h; outline: as §2
HepG2 [13] = experiment: Growth inhibition of human HepG2 cells at <100 umol/l after 24 hrs by MTS assay; format: cell-based; conditions: hepg2, 24 h; outline: as §2
HepG2 [14] = experiment: Growth inhibition of human HepG2 cells at >100 umol/l after 24 hrs by MTS assay; format: cell-based; conditions: hepg2, 24 h; outline: as §2

Chain of Cholinesterase (P81908 whole entry): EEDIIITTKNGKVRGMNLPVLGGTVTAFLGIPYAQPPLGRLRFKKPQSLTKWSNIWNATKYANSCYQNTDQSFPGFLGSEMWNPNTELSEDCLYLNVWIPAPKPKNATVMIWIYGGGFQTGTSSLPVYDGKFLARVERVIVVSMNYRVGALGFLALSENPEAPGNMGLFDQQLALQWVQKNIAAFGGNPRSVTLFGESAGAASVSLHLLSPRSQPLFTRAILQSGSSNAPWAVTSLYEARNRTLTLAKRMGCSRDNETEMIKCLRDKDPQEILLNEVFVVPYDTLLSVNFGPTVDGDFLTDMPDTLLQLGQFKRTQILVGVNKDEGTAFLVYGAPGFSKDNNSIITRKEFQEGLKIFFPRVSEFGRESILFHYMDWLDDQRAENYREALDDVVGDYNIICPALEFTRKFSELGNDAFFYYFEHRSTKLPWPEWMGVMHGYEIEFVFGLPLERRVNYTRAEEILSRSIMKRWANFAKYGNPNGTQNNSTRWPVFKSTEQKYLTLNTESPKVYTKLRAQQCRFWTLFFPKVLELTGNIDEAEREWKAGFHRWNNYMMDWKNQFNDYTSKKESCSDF

Row | SMILES | log K [1] | IC50 (Cholinesterase) | IC50 (Acetylcholinesterase) | logP [2] | further results
1 | CC(C)[C@H](NC(=O)OCC(Cl)(Cl)Cl)C(=O)N[C@H](C)c1nc2ccc(F)cc2s1 | 0.8043 | 26.6 µM | 30.3 µM | 4.89 | –
2 | CC(C)[C@H](NC(=O)OCC(F)(F)F)C(=O)N[C@H](C)c1nc2ccc(F)cc2s1 | 0.5643 | 72 µM | 49.4 µM | 4.15 | –
3 | CC(C)[C@H](NC(=O)OCC(F)(F)C(F)F)C(=O)N[C@H](C)c1nc2ccc(F)cc2s1 | 0.5237 | 33.8 µM | 29 µM | 4.09 | –
4 | CC(C)[C@H](NC(=O)OCC(F)(F)C(F)(F)C(F)(F)F)C(=O)N[C@H](C)c1nc2ccc(F)cc2s1 | 0.9218 | 83.2 µM | 85.5 µM | 5.35 | –
5 | CCC[C@H](NC(=O)OC)C(=O)N[C@H](C)c1nc2ccc(F)cc2s1 | 0.4166 | 20.4 µM | 48.8 µM | 3.19 | –
6 | CCC[C@H](NC(=O)OCC)C(=O)N[C@H](C)c1nc2ccc(F)cc2s1 | 0.4873 | 14.1 µM | 34.8 µM | 3.52 | –
7 | CCCOC(=O)N[C@@H](CCC)C(=O)N[C@H](C)c1nc2ccc(F)cc2s1 | 0.5873 | 19.3 µM | 28.5 µM | 4.01 | –
8 | CCC[C@H](NC(=O)OC(C)C)C(=O)N[C@H](C)c1nc2ccc(F)cc2s1 | 0.5752 | 32.2 µM | 21.3 µM | 3.84 | growth inhibition (GI) (MCF7 [3]): Non-toxic; growth inhibition (GI) (MCF7 [4]): Toxic; growth inhibition (GI) (MCF7 [5]): Toxic; growth inhibition (GI) (HepG2 [6]): Toxic; IC50 (MCF7 [7]): 1210 µM; IC50 (HepG2 [8]): 273 µM
9 | CCCCOC(=O)N[C@@H](CCC)C(=O)N[C@H](C)c1nc2ccc(F)cc2s1 | 0.7231 | 19.6 µM | 28 µM | 4.43 | –
10 | CCC[C@H](NC(=O)OCC(C)C)C(=O)N[C@H](C)c1nc2ccc(F)cc2s1 | 0.7063 | 26.1 µM | 20.2 µM | 4.41 | growth inhibition (GI) (MCF7 [3]): Non-toxic; growth inhibition (GI) (MCF7 [4]): Toxic; growth inhibition (GI) (MCF7 [5]): Toxic; growth inhibition (GI) (HepG2 [6]): Toxic; IC50 (MCF7 [7]): 612 µM; IC50 (HepG2 [8]): 275 µM
11 | CCC[C@H](NC(=O)OCCCl)C(=O)N[C@H](C)c1nc2ccc(F)cc2s1 | 0.514 | 54.1 µM | 35.4 µM | 3.9 | –
12 | CCC[C@H](NC(=O)OCC(Cl)(Cl)Cl)C(=O)N[C@H](C)c1nc2ccc(F)cc2s1 | 0.8297 | 62.7 µM | 28.6 µM | 4.91 | –
13 | CCC[C@H](NC(=O)OCC(F)(F)F)C(=O)N[C@H](C)c1nc2ccc(F)cc2s1 | 0.5825 | 59 µM | 29.3 µM | 4.16 | –
14 | CCC[C@H](NC(=O)OCC(F)(F)C(F)F)C(=O)N[C@H](C)c1nc2ccc(F)cc2s1 | 0.5415 | 43.9 µM | 30.7 µM | 4.11 | –
15 | CCC[C@H](NC(=O)OCC(F)(F)C(F)(F)C(F)(F)F)C(=O)N[C@H](C)c1nc2ccc(F)cc2s1 | 0.9463 | 59.8 µM | 46 µM | 5.37 | –
16 | COC(=O)N[C@H](C(=O)N[C@H](C)c1nc2ccc(F)cc2s1)C(C)C | 0.4113 | 32 µM | 91.2 µM | 3.17 | –
17 | CCOC(=O)N[C@H](C(=O)N[C@H](C)c1nc2ccc(F)cc2s1)C(C)C | 0.4834 | 35.6 µM | 153 µM | 3.51 | growth inhibition (GI) (MCF7 [3]): Non-toxic; growth inhibition (GI) (MCF7 [9]): Non-toxic; growth inhibition (GI) (MCF7 [10]): Non-toxic; growth inhibition (GI) (MCF7 [4]): Toxic; growth inhibition (GI) (MCF7 [5]): Toxic; growth inhibition (GI) (HepG2 [11]): Non-toxic; growth inhibition (GI) (HepG2 [12]): Toxic; IC50 (MCF7 [7]): > 4390 µM; IC50 (HepG2 [8]): > 5000 µM
18 | CCCOC(=O)N[C@H](C(=O)N[C@H](C)c1nc2ccc(F)cc2s1)C(C)C | 0.5851 | 70.4 µM | 109 µM | 3.99 | growth inhibition (GI) (MCF7 [3]): Non-toxic; growth inhibition (GI) (MCF7 [10]): Non-toxic; growth inhibition (GI) (MCF7 [4]): Toxic; growth inhibition (GI) (MCF7 [5]): Toxic; growth inhibition (GI) (HepG2 [13]): Non-toxic; growth inhibition (GI) (HepG2 [14]): Toxic; IC50 (MCF7 [7]): 4390 µM; IC50 (HepG2 [8]): 1730 µM
19 | CCCCOC(=O)N[C@H](C(=O)N[C@H](C)c1nc2ccc(F)cc2s1)C(C)C | 0.7135 | 62.5 µM | 68.1 µM | 4.41 | –
20 | CC(C)COC(=O)N[C@H](C(=O)N[C@H](C)c1nc2ccc(F)cc2s1)C(C)C | 0.7041 | 41.1 µM | 49.3 µM | 4.39 | –
21 | CC(C)[C@H](NC(=O)OCCCl)C(=O)N[C@H](C)c1nc2ccc(F)cc2s1 | 0.5014 | 54.2 µM | 47.5 µM | 3.88 | –
22 | CC(C)[C@H](NC(=O)OCCBr)C(=O)N[C@H](C)c1nc2ccc(F)cc2s1 | 0.5418 | – | 47.2 µM | 4 | –
23 | CC(C)OC(=O)N[C@H](C(=O)N[C@H](C)c1nc2ccc(F)cc2s1)C(C)C [BENTHIAVALICARB-ISOPROPYL] | 0.5725 | 41.1 µM | 95 µM | 3.82 | –
24 | COc1ccc2c3c1O[C@H]1C[C@@H](O)C=C[C@@]31CCN(C)C2 [GALANTAMINE] | – | – | – | 1.41 | –
25 | CCN(C)C(=O)Oc1cccc([C@H](C)N(C)C)c1 [RIVASTIGMINE] | – | – | – | 2.36 | –
